Experimental data from ChEMBL document CHEMBL5096187, “Efficient Synthesis and Bioevaluation of Novel Dual Tubulin/Histone Deacetylase 3 Inhibitors as Potential Anticancer Agents” (J Med Chem, 2021).
Activity calls are given as the source filed them. No cut-off for these calls is given here.

Legend:
B16-F10 [1] = experiment: Antimigratory activity against mouse […] cells assessed as reduction in wound closure measured up to 24 hrs by scratch wound healing assay; assay type: functional, cell-based; details: dose 25-100 nM, DDE = dose-dependent effect
Procedure, shortened: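 B16-F10 cells seeded overnight; confluent monolayers scratched with a pipette tip and rinsed twice with medium to clear debris. Cells treated with compound for 24 h against a DMSO control. Phase-contrast images taken at 0 and 24 h. Migration distance into the wound, or scratch length, measured by hand. n = 3.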

B16-F10 [2] = experiment: Induction of apoptosis in mouse B16-F10 cells assessed as early apoptotic cells at 100 nM incubated for 48 hrs by Annexin V-FITC/PI analysis (reference value: 1.68 %); assay type: functional
B16-F10 [3] = experiment: Inhibition of colony formation in mouse B16-F10 cells assessed as reduction in number of colonies incubated for 24 hrs; assay type: functional, cell-based; details: dose 25-100 nM, DDE = dose-dependent effect
Procedure, shortened: (§1)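 1000 B16-F10 cells seeded and cultured 24 h at 37 °C, then exposed to compound for 24 h. Medium was then replaced and cells grown 10–14 days. Colonies fixed with 4% paraformaldehyde for 30 min, stained with 0.1% crystal violet for 15 min, and counted; n = 3 versus DMSO.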

[4] = Hepatotoxicity in C57BL/6 mouse assessed as effect on ALT level in serum; assay type: toxicity
B16-F10 [5] = experiment: Inhibition of cell migration in mouse B16-F10 cells assessed as reduction in wound area ratio measured at 100 nM incubated for 24 hrs by wound healing assay; assay type: functional; parameters: scale not given: the % may be the effect or the level left
Procedure, shortened: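 Confluent B16-F10 monolayers, seeded overnight, were scratched with a pipette tip and washed to remove debris. Cells were then treated, and phase-contrast images were taken at 0 and 24 h. Migration distance or wound area measured manually against DMSO control; n = 3.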

B16-F10 [6] = experiment: Induction of apoptosis in mouse B16-F10 cells assessed as viable cells at 25 nM incubated for 48 hrs by Annexin V-FITC/PI analysis (reference value: 98.3 %); assay type: functional; details: read-out: Activity
HCT-116 = experiment: Antiproliferative activity against human HCT-116 cells assessed as inhibition of cell viability measured for 48 hrs by microplate reader based MTT assay; assay type: functional; details: HCT-116, 48 h
Procedure, shortened: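 Cells grown in RPMI-1640 with 10% FBS and seeded at 5000 cells/well. After overnight attachment, compound was added in medium with 0.1% DMSO for 48 h at 37 °C. Read-out was MTT for HCT-116, B16-F10 and A549, and CCK-8 for Jurkat (0.5 mg/mL, 4 h), with absorbance at 570 nm. IC50 from nonlinear regression; at least three independent experiments.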

[7] = Hepatotoxicity in C57BL/6 mouse assessed as effect on total bilirubin level in serum; assay type: toxicity
[8] = Nephrotoxicity in C57BL/6 mouse assessed as effect on urea level in serum; assay type: toxicity; details: in vivo
B16-F10 [9] = experiment: Induction of apoptosis in mouse B16-F10 cells assessed as early apoptotic cells at 25 nM incubated for 48 hrs by Annexin V-FITC/PI analysis (reference value: 1.68 %); assay type: functional
B16-F10 [10] = experiment: Inhibition of colony formation in mouse B16-F10 cells assessed as reduction in number of colonies at 100 nM incubated for 24 hrs; assay type: functional, cell-based; procedure, shortened: as §1

Compound: COc1cc(C(=O)c2csc(-c3ccc(NC(=O)CCCC(=O)Nc4ccccc4N)cc3)n2)cc(OC)c1OC
- Activity (B16-F10 [1]): Dde
- Activity (B16-F10 [2]): 5.83%
- Activity (B16-F10 [3]): Dde
- Activity [4]: Non-Toxic
- Activity (B16-F10 [5]): 7.18%
- viability at 0.025 µM (B16-F10 [6]): 89.1%
- IC50 (HCT-116): 50 nM
- Activity [7]: Non-Toxic
- Activity [8]: Non-Toxic
- Activity (B16-F10 [9]): 10.9%
- Activity (B16-F10 [10]): Active
